Measurements: ChEMBL document CHEMBL3271935, “Synthesis and biological activity of some broad-spectrum N-acylphenyglycine cephalosporins” (1977)
Values after ≈ are worked out from the molar mass of the structure shown.

Assays:
[1] = system: Morganella morganii; assay: Antibacterial activity against indole positive Proteus morganii 179 assessed as growth inhibition by two-fold agar dilution method; format: functional
Summary of the method: (§1)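 MIC (μg/mL) by twofold agar dilution on Trypticase soy agar buffered to pH 6.0.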

[2] = system: Pseudomonas aeruginosa; assay: Antibacterial activity against Pseudomonas aeruginosa 1063 assessed as growth inhibition; format: functional
Summary of the method: (§2)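 Broth MIC by the standard microtiter technique in unbuffered Mueller-Hinton broth.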

[3] = system: Pseudomonas aeruginosa; assay: Antibacterial activity against Pseudomonas aeruginosa HH 63 assessed as growth inhibition by two-fold agar dilution method; format: functional; summary of the method: as §1
[4] = system: Pseudomonas aeruginosa; assay: Antibacterial activity against Pseudomonas aeruginosa 1042 assessed as growth inhibition; format: functional; summary of the method: as §2
[5] = system: Pseudomonas aeruginosa; assay: Antibacterial activity against Pseudomonas aeruginosa 1504 assessed as growth inhibition; format: functional; summary of the method: as §2
[6] = system: Pseudomonas aeruginosa; assay: Antibacterial activity against Pseudomonas aeruginosa 864 assessed as growth inhibition; format: functional; summary of the method: as §2
[7] = system: Escherichia coli; assay: Antibacterial activity against Escherichia coli 12140 assessed as growth inhibition by two-fold agar dilution method; format: functional; summary of the method: as §1
[8] = system: Salmonella paratyphi; assay: Antibacterial activity against Salmonella paratyphi ATCC 12176 assessed as growth inhibition by two-fold agar dilution method; format: functional, Salmonella enterica subsp. enterica serovar Paratyphi A; conditions: Salmonella enterica
Summary of the method: (§3)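 Twofold agar dilution on Trypticase soy agar buffered to pH 6.0. MIC reported in μg/mL.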

[9] = system: Pseudomonas aeruginosa; assay: Antibacterial activity against Pseudomonas aeruginosa 647 assessed as growth inhibition; format: functional; summary of the method: as §2
[10] = system: Klebsiella pneumoniae; assay: Antibacterial activity against Klebsiella pneumoniae 4200 assessed as growth inhibition by two-fold agar dilution method; format: functional; summary of the method: as §1
[11] = system: Pseudomonas aeruginosa; assay: Antibacterial activity against Pseudomonas aeruginosa 219 assessed as growth inhibition; format: functional; summary of the method: as §2
[12] = system: Klebsiella aerogenes; assay: Antibacterial activity against Enterobacter aerogenes ATCC 13048 assessed as growth inhibition by two-fold agar dilution method; format: functional; summary of the method: as §1
[13] = system: Pseudomonas aeruginosa; assay: Antibacterial activity against Pseudomonas aeruginosa 1106 assessed as growth inhibition; format: functional; summary of the method: as §2
[14] = system: Staphylococcus aureus; assay: Antibacterial activity against penicillin G resistant Staphylococcus aureus HH 127 assessed as growth inhibition by two-fold agar dilution method; format: functional; summary of the method: as §3
[15] = system: Pseudomonas aeruginosa; assay: Antibacterial activity against Pseudomonas aeruginosa 1062 assessed as growth inhibition; format: functional; summary of the method: as §2
[16] = system: Escherichia coli; assay: Antibacterial activity against Escherichia coli 12140 infected in sc dosed mouse administered at 1 to 5 hrs measured for 3 days; format: functional; conditions: Escherichia coli, 12140, sc; read-out: PD50
Summary of the method: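 Mice infected intraperitoneally with about 2×10^3 organisms per mouse of E. coli 12140 culture diluted in 5% hog gastric mucin, giving uniformly lethal infection. Fourfold dilutions given subcutaneously in equally divided portions at 1 and 5 h postinfection, five groups per compound. Survivors observed 3 days. PD50 is total dose (mg/kg) protecting 50%, calculated by Litchfield–Wilcoxon method.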

For `CC1(C)S[C@@H]2[C@H](NC(=O)C(C(=O)O)c3ccccc3)C(=O)N2[C@H]1C(=O)O` (stereo partly specified) [CARBENICILLIN], the MIC [1] was 0.8 µg/mL (≈ 2.11 µM), the MIC [2] was 63 µg/mL (≈ 166 µM) and the MIC [3] was 50 µg/mL (≈ 132 µM). For the same compound, the MIC [4] was 63 µg/mL (≈ 166 µM), the MIC [5] was 63 µg/mL (≈ 166 µM) and the MIC [6] was 500 µg/mL (≈ 1320 µM). For the same compound, the MIC [7] was 6.3 µg/mL (≈ 16.6 µM), the MIC [8] was 6.3 µg/mL (≈ 16.6 µM) and the MIC [9] was 63 µg/mL (≈ 166 µM). The MIC [10] was 6.3 µg/mL (≈ 16.6 µM), the MIC [11] was 63 µg/mL (≈ 166 µM) and the MIC [12] was 12.5 µg/mL (≈ 33 µM). It also gave an MIC [13] of 125 µg/mL (≈ 330 µM), an MIC [14] of 3.1 µg/mL (≈ 8.19 µM) and an MIC [15] of 63 µg/mL (≈ 166 µM). For the same compound, the ED50 [16] was 25 mg/kg.
